These results are taken from ChEMBL document CHEMBL4266015, “Scaffold Ranking and Positional Scanning Identify Novel Neurite Outgrowth Promoters with Nanomolar Potency” (2018).

Bounds are passed on as bounds.

Holding throughout (assay type): functional, Hippocampal neurone
Test [1] can be described thus: Induction of neurite outgrowth in rat hippocampal neurons assessed as neurite total length at 31.25 ng/ml after 48 hrs relative to control. The essentials: (§1)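 E18 rat hippocampal neurons were plated on PDL at 1800 cells/well in NbActive4, adhered 2 h, then treated with compound prediluted in medium at 4× final for 48 h. Cells were fixed, stained for βIII-tubulin, imaged and auto-traced. Mean neurite total length is a percentage of DMSO vehicle wells on the same plate. ML-7 was the positive control and plates with Z-factor >0.5 were accepted.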

Test [2] is described as follows: Induction of neurite outgrowth in rat hippocampal neurons assessed as neurite total length after 48 hrs. Summed up:
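Dissociated E18 rat hippocampal neurons were seeded on PDL-coated plates at 1800 cells/well in NbActive4 and allowed to adhere 2 h. Compounds were prediluted in medium at 4× final and added, then cells were grown 48 h (2 DIV). Wells were fixed, immunostained for βIII-tubulin and imaged by automated tracing. ED200% and ED300% values were linearly interpolated from dose-response curves of mean neurite total length.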

The nature of test [3]: Induction of neurite outgrowth in rat hippocampal neurons assessed as neurite total length at 62.5 ng/ml after 48 hrs relative to control. Summed up:
as §1

Test [4] in a line: Induction of neurite outgrowth in rat hippocampal neurons assessed as neurite total length at 500 ng/ml after 48 hrs relative to control. The essentials:
as §1

A short description of test [5]: Induction of neurite outgrowth in rat hippocampal neurons assessed as neurite total length at 250 ng/ml after 48 hrs relative to control. Summed up: as §1
A short description of test [6]: Induction of neurite outgrowth in rat hippocampal neurons assessed as neurite total length at 15.625 ng/ml after 48 hrs relative to control. The essentials:
as §1

A short description of test [7]: Induction of neurite outgrowth in rat hippocampal neurons assessed as neurite total length at 125 ng/ml after 48 hrs relative to control. The essentials: as §1

As to `CC1CCC(CN2C(=S)N(CCCC[C@H]3CNC(CCCc4ccccc4)=N3)C[C@H]2c2ccccc2)CC1` (stereo partly specified), the Activity in test [1] is listed as 174.3%; in test [3], 237.5%; in test [4], 221.2261%; in test [5] it was 244.7%; in test [6] it was 184.9%; in test [7], 269.1%. For the same molecule, in test [2], the ED200 was determined as 17 nM. In addition, in test [2], the ED300 is given as more than 471 nM.

For `CC(C)CCCCN1C(=S)N(CCCC[C@H]2CNC(CCCCc3ccccc3)=N2)C[C@H]1c1ccccc1`, the Activity worked out at 170.2% in test [1]; 172.4% in test [3]; 225.1% in test [4]; 253.9% in test [5]; 113.8% in test [6]; 259.1% in test [7].

Regarding `CC(C)C[C@@H]1CN(CCCC[C@H]2CNC(CCCCc3ccccc3)=N2)C(=S)N1CCCC1CCCCC1`, the Activity in test [1] is 135.5%; in test [3], 199.3%; in test [4], 246.8%; in test [5], 267.3%; in test [6], 114%; in test [7], 200.8%.

As to `CCC(C)CC1=N[C@@H](CCCCN2C[C@@H](CC(C)C)N(CCCCC(C)C)C2=S)CN1` (stereo partly specified), the Activity stood at 179.8% in test [1]; 222.6% in test [3]; 239.5% in test [4]; 258.7% in test [5]; 122.8% in test [6]; 254% in test [7].

Consider `CC(C)CCCCN1C(=S)N(CCCC[C@H]2CNC(CCCCc3ccccc3)=N2)C[C@H]1C`, for which the Activity in test [1] came to 100.5%; in test [3], 124.2%; in test [4], 346.7%; in test [5] it was 257.3265%; in test [6], 116.4%; in test [7], 160.4%.

Consider `CCC(C)C1=N[C@@H](CCCCN2C[C@@H](CC(C)C)N(CC3CCC(C)CC3)C2=S)CN1` (stereo partly specified), for which the Activity in test [1] turned out to be 216.3%; in test [3], 253.6%; in test [4], 264.4%; in test [5], 236%; in test [6] it was 131.1%; in test [7], 268.2%. Moreover, in test [2], the ED200 was 10 nM. For the same molecule, the ED300 in test [2] is 53 nM.

With `CCC(C)CC1=N[C@@H](CCCCN2C[C@@H](C)N(CCCCC(C)C)C2=S)CN1` (stereo partly specified), the Activity in test [1] is 115.6%; in test [3] it was 155%; in test [4], 323.0821%; in test [5] it was 209.2%; in test [6], 92.45%; in test [7], 169.1%.

As to `CC(C)C[C@@H]1CN(CCCC[C@H]2CNC(C3CCCC3)=N2)C(=S)N1CCC1CCCCC1`, the Activity amounted to 256.5% in test [1]; 271% in test [3]; 248.7% in test [4]; 277.2% in test [5]; 194.9% in test [6]; 282.9% in test [7]. The ED200 in test [2] was 4 nM. Besides, in test [2], the ED300 was more than 543 nM.

As for `CC(C)CCCCN1C(=S)N(CCCC[C@H]2CNC(CC3CCCC3)=N2)C[C@H]1c1ccccc1`, the Activity in test [1] is on record as 234.3%; in test [3] it was 279.6%; in test [4] it was 273%; in test [5], 277.9%; in test [6], 173.9%; in test [7], 249.2%.

With `CC1CCC(CCN2C(=S)N(CCCC[C@H]3CNC(CCCCc4ccccc4)=N3)C[C@H]2C)CC1` (stereo partly specified), the Activity stood at 101.9% in test [1]; 117.7% in test [3]; 296.9% in test [4]; 237.6% in test [5]; 88.36% in test [6]; 70.33% in test [7].

As for `CCC(C)CC1=N[C@@H](CCCCN2C[C@@H](c3ccccc3)N(CCCC3CCCCC3)C2=S)CN1` (stereo partly specified), the Activity in test [1] worked out at 200.8%; in test [3], 257.2%; in test [4], 228.1%; in test [5], 221.9%; in test [6], 139%; in test [7], 245.5%.

With `C[C@@H]1CN(CCCC[C@H]2CNC(CCCCc3ccccc3)=N2)C(=S)N1CCCC1CCCCC1`, the Activity stood at 122.1% in test [1]; 122% in test [3]; 242.7% in test [4]; 246.6% in test [5]; 100.8% in test [6]; 209.7% in test [7].

Regarding `CCC(C)CC1=N[C@@H](CCCCN2C[C@@H](C)N(CCCC3CCCCC3)C2=S)CN1` (stereo partly specified), the Activity in test [1] was found to be 121.4%; in test [3], 142.6%; in test [4], 357.5%; in test [5] it was 246.1%; in test [6], 102.3%; in test [7], 196.1%.

Turning to `CC(C)CCCCN1C(=S)N(CCCC[C@H]2CNC(CCCCc3ccccc3)=N2)C[C@H]1CC(C)C`, the Activity in test [1] is reported as 145.3%; in test [3] it was 194.1%; in test [4], 239.9%; in test [5] it was 265.6%; in test [6] it was 127.4%; in test [7] it was 237.1%.

Turning to `C[C@@H]1CN(CCCC[C@H]2CNC(CC3CCCC3)=N2)C(=S)N1CCCC1CCCCC1`, the Activity in test [1] is on record as 157.6%; in test [3], 188%; in test [4], 304.4%; in test [5], 245.7679%; in test [6], 104.7%; in test [7], 250.7%.

On to `CCC(C)CC1=N[C@@H](CCCCN2C[C@@H](CC(C)C)N(CCCC3CCCCC3)C2=S)CN1` (stereo partly specified), for which the Activity in test [1] came to 178.9%; in test [3] it was 261.9%; in test [4], 264.0755%; in test [5], 253.1%; in test [6] it was 158.9%; in test [7] it was 252.9%.

As to `CCC(C)CC1=N[C@@H](CCCCN2C[C@@H](c3ccccc3)N(CCCCC(C)C)C2=S)CN1` (stereo partly specified), the Activity was found to be 179.4% in test [1]; 252.8% in test [3]; 276.3% in test [4]; 265.8% in test [5]; 121.4% in test [6]; 263.7% in test [7].

With `CCC(C)CC1=N[C@@H](CCCCN2C[C@@H](C)N(CCC3CCC(C)CC3)C2=S)CN1` (stereo partly specified), the Activity in test [1] was 134.9%; in test [3], 150%; in test [4], 293.6%; in test [5], 266.7%; in test [6], 97.33%; in test [7] it was 166.2%.

As for `S=C1N(CCCC[C@H]2CNC(CCCCc3ccccc3)=N2)C[C@@H](c2ccccc2)N1CCCC1CCCCC1`, the Activity came to 208.9% in test [1]; 251.6% in test [3]; 183.5% in test [4]; 221.8% in test [5]; 143.7% in test [6]; 254.2% in test [7].

Turning to `CC(C)CCCCN1C(=S)N(CCCC[C@H]2CNC(CC3CCCC3)=N2)C[C@H]1C`, the Activity in test [1] is given as 137.9%; in test [3], 175.9%; in test [4], 323.7%; in test [5] it was 264.8%; in test [6], 113.8%; in test [7], 213.9%.
